Assay outcomes (PubChem BioAssay)
MEKK2 mut-MEK5: MEK5 binding signal on mutant MEKK2 PB1, primary screen, biochemical, multiplex bead flow cytometry, Alexa488-MEK5. Alexa488-MEK5 binding to MEKK2 mutant. percent response, % at 10 µM. 290,000 compounds, 0.35% hits. AID 1530, 2009; in the data active means percent response above about 24%, passing the limit was not always enough
UBC13 polyUb: UBC13 polyubiquitin chain formation inhibitors, primary screen, biochemical, TR-FRET, uHTS; Ubiquitin-conjugating enzyme E2 N (Homo sapiens), P61088; inhibition, % at 20 µM; 330,000 compounds, 0.47% hits; in the data active means inhibition above about 45%, passing the limit was not always enough
PREPL inh: PREPL enzyme inhibitors, primary screen, biochemical, fluorescence polarization; recombinant PREPL, fluorescence polarization activity-based probe; Prolyl endopeptidase-like (Homo sapiens), Q4J6C6; 320,000 compounds, 0.68% hits; inhibition, % at 5.96 µM; in the data active means inhibition above about 43%;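 further: 0% = enzyme with DMSO and 100% = wells lacking enzyme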
MEKK2 WT-MEK5: modulators of MEK5 binding to wildtype MEKK2, primary screen, biochemical, multiplex bead flow cytometry, Alexa488-MEK5 | Mitogen-activated protein kinase kinase kinase 2 (Homo sapiens), Q9Y2U5 | Alexa488-MEK5 binding to MEKK2 WT; actives lie on both sides | binding response (% of control), % at 10 µM | 290,000 compounds, 1.1% hits | AID 1531, 2009; in the data active means binding response below about 67% or above about 130%
MEKK3 PB1 HTS: modulators of MEKK3-MEK5 PB1 binding, primary screen, biochemical, wildtype MEKK3, multiplex bead flow cytometry, Alexa488-MEK5; Mitogen-activated protein kinase kinase kinase 3 (Homo sapiens), Q99759; bead-based flow cytometry, Alexa488-MEK5 binding to MEKK3; actives lie on both sides; 0 = blocked by unlabeled MEK5, 100 = vehicle; binding response (% of control), % at 10 µM; 290,000 compounds, 1.4% hits; AID 1529, 2009;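 active means binding response more than 3 SD above or below the average of its plate-row segment, actives on both sides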;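 further: Alexa488 bead fluorescence after subtracting the streptavidin-only scavenger bead signal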
Apaf-1 inh: inhibitors of human Apaf-1 apoptosome, primary screen, biochemical, DEVD-Rh110 fluorescence, uHTS. Apoptotic protease-activating factor 1 (Homo sapiens), O14727. reconstituted apoptosome caspase-3 activity. inhibition, % at 20 µM. 330,000 compounds, 0.71% hits; active means inhibition of at least 40% at 20 µM;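 further: plate controls were DMSO wells for no effect and DEVD-CHO caspase inhibitor wells for full effect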
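System: Apoptosome proteins | Medium: Hepes pH 7.5 with detergent and BSA | Also added: Cytochrome c trigger plus (Z-DEVD)2-Rh110 caspase-3 substrate | Incubation: 30 min compound preincubation, 50 min activation, room temperature | Detection: Rhodamine 110 fluorescence at Ex 480/Em 540 nm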
MEKK2wt confirm: modulators of MEK5 binding to wildtype MEKK2, confirmation, biochemical, single concentration, multiplex bead flow cytometry; shares compounds with MEKK3 PB1 HTS; Alexa488-MEK5 binding to MEKK2 WT; actives lie on both sides; binding response (% of control), % at 10 µM; 5,900 compounds, 2.4% hits; AID 1892, 2009; in the data active means binding response below about 16% or above about 210%; inactive means in between
MEKK2mut confirm: mutant MEKK2 PB1-MEK5 binding signal retest – biochemical, single concentration, multiplex bead flow cytometry, confirmation. AID 1893, 2009. percent response, % at 10 µM. 5,900 compounds, 2% hits. shares compounds with MEKK3 PB1 HTS. Alexa488-MEK5 binding to MEKK2 mutant; in the data active means percent response mostly above about 71%, no sharp cut-off; inactive means mostly below about 38%;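 further: higher means compound restores mutant binding toward wildtype level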
MEKK3 confirm: MEKK3 wild-type PB1 binding to MEK5, inhibitors, confirmation, biochemical, bead multiplex flow cytometry, single concentration, wildtype. shares compounds with MEKK3 PB1 HTS. Alexa488-MEK5 binding to MEKK3; hits give low values. binding response (% of control), % at 10 µM. 5,900 compounds, 1.8% hits;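 active means binding response below 72% of control, or above a set upper limit, though filed actives all read lower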;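 further: 100% = DMSO only wells and 0% = binding blocked by excess unlabeled MEK5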
* = called active by the depositor; nt = no result shown; [ ] = another dose, or the depositor's remark. In the library only some 3.1% were active in any assay of this set; here they are far more common.

SMILES | MEKK2 mut-MEK5 | UBC13 polyUb | PREPL inh | MEKK2 WT-MEK5 | MEKK3 PB1 HTS | Apaf-1 inh | MEKK2wt confirm | MEKK2mut confirm | MEKK3 confirm
CN(C#N)c1nc(Cl)nc(Nc2cccc(Cl)c2)n1 | 4 | 4 | -8 | 112 | 144* | 8 | 102 | -1 | 100
O=C(Cc1ccccc1)Nc1ccc(N2CCOCC2)cc1 | -5 | -11 | 26 | 91 | 95 | 19 | nt | nt | nt
COc1cc(/C=N/NC(=O)c2ccc(Cl)cc2)ccc1OCC(=O)N1CC(C)OC(C)C1 (centres undefined) | -4 | -5 | -3 | 74 | 52*[inhibitor] | 6 | 102 | 1 | 103
O=S(=O)(c1cccc2nsnc12)N1CCN(c2ccc(F)cc2)CC1 | -10 | -9 | -10 | 74 | 72*[inhibitor] | 13 | 97 | 1 | 100
O=C1OC(/C(=C\Nc2ccc(F)cc2F)[N+](=O)[O-])c2ccccc21 (centres undefined) | -3 | -10 | 6 | 96 | 100 | 4 | nt | nt | nt
COc1ccccc1NC(=O)c1cnc(SCC(=O)NCCc2ccccc2)n(C)c1=O | nt | 21 | 2 | nt | nt | -2 | nt | nt | nt
CCOc1ccc(/C=C/C(=O)NCc2ccccc2)cc1 | 0 | 2 | -6 | 108 | 137* | 5 | 109 | 11 | 109
CN1CCCC(CN2c3ccccc3Sc3ccccc32)C1 (centres undefined) | 14 | 38 | 35 | 133 | 101 | 15 | nt | nt | nt
CCOc1ncccc1C(=O)Nc1ccc(C)c(S(=O)(=O)N2CCCCCC2)c1 | nt | 11 | -6 | nt | nt | 20 | nt | nt | nt
COCCNC(=O)CN(C(=O)CCC(=O)Nc1ccccn1)c1ccccc1F | -1 | -2 | 10 | 86 | 70*[inhibitor] | 2 | 103 | 4 | 100
COc1cc(OC)c2c(-c3ccccc3)cc(=O)oc2c1C(CC(=O)N1CCN(c2ccccc2)CC1)c1ccc(N(C)C)cc1 (centres undefined) | -14 | -27 | 41 | 85 | 89 | 26 | nt | nt | nt
O=C1NC(c2ccccc2)=N/C1=C/c1ccco1 | 2 | 0 | 1 | 111 | 138* | -8 | 104 | 0 | 101
CN(C)c1ccc(NC(=O)CN2CCC(O)(c3ccccc3)CC2)cc1 | -35 | -18 | 9 | nt | 1.0*[inhibitor] | 1 | 33 | -25 | 69*
COc1ccc(/C(C)=N/NC(=O)c2cc(-c3cccnc3)nc3ccccc23)cc1 | 0 | -7 | 12 | 110 | 147* | 1 | 129 | 27 | 121
COc1ccc(C2c3ccc4ccccc4c3Oc3ncn(CCCO)c(=N)c32)cc1 (centres undefined) | -2 | 26 | 16 | 110 | 88 | 16 | nt | nt | nt
Cc1cccc(S(=O)(=O)c2c(N)n(-c3ccccc3)c3nc4ccccc4nc23)c1 | 0 | 8 | 10 | 105 | 138* | 3 | 97 | -3 | 107
CCS(=O)(=O)c1ccc2oc(SCC(=O)N3CCCCC3)nc2c1 | -14 | -9 | 10 | 67 | 48*[inhibitor] | -3 | 107 | 3 | 106
CNC(=O)C(=O)Nc1ccc(C)cc1C | -1 | 2 | 9 | 99 | 99 | -3 | nt | nt | nt
CCOC(=O)c1c(C)n(C)c2ccc(OC(=O)c3ccoc3)cc12 | -7 | 0 | 28 | 97 | 98 | -3 | nt | nt | nt
COc1ccc(CCNS(=O)(=O)CC23CCC(CC2=O)C3(C)C)cc1OC (centres undefined) | 29* | 1 | 6 | 118 | 114 | -5 | 101 | 0 | 103
COc1ccc(CN(C2CCCCC2C)S(=O)(=O)c2ccc(S(=O)(=O)N(C)C)cc2)cc1OC (centres undefined) | 0 | -9 | 3 | 98 | 137* | 9 | 99 | 8 | 104
O=C1C=C(c2ccc3ccccc3c2)C[C@@H](c2ccc(F)cc2)C1 | nt | 8 | -33 | nt | nt | 26 | nt | nt | nt
Cc1cc(C)c2cc3c(ccn3C3OC[C@H](O)[C@H](O)[C@H]3O)cc2n1 (some centres undefined) | 12 | -4 | 5 | 6.0*[inhibitor] | 102 | -4 | 109 | 12 | 104
NS(=O)(=O)c1ccc(CCNC(=O)CSc2ccc(Cl)cc2Cl)cc1 | -13 | 7 | -4 | 43*[inhibitor] | 40*[inhibitor] | -21 | 103 | 8 | 103
COc1ccc(C(=O)Cn2nc(CNc3ccc(Br)cc3)[n+]3c2CCCCC3)cc1 | 5 | 12 | 29 | 150* | 103 | 7 | 148 | 20 | 107
SMILES | MEKK2 mut-MEK5 | UBC13 polyUb | PREPL inh | MEKK2 WT-MEK5 | MEKK3 PB1 HTS | Apaf-1 inh | MEKK2wt confirm | MEKK2mut confirm | MEKK3 confirm
CN(C)CCNc1oc(COc2ccc(-c3ccccc3)cc2)nc1C#N | 34 | 16 | 30 | 150* | 106 | 11 | 141 | 30 | 107
COc1cccc(/C(C)=N/NC(=O)c2cc(-c3cccnc3)nc3ccccc23)c1 | -1 | -5 | 22 | 104 | 129* | 16 | 102 | 1 | 104
CNC(=S)N/N=C(\C)c1ccc(C(C)(C)C)cc1 | 22 | 5 | -13 | 110 | 101 | 2 | nt | nt | nt
COc1cc(OC)c2c(-c3ccccc3)cc(=O)oc2c1C(CCN1CCCC(C)C1)c1ccc(N(C)C)cc1 (centres undefined) | 41* | 19 | 21 | 222* | 112 | 23 | 177 | 47 | 101
COCCN(C(=O)COC(=O)Cc1cccc(OC)c1)c1c(N)n(CC(C)C)c(=O)[nH]c1=O | nt | -2 | 8 | nt | nt | 1 | nt | nt | nt
COc1ccc(N2CCN(CCCNC(=O)Cn3c(=O)c4cccn4c4ccccc43)CC2)cc1 | 11 | 0 | -2 | 116 | 101 | 15 | nt | nt | nt
CC1CCC2(CC1)NC(=O)N(CC(=O)Nc1ccc3[nH]c(=O)[nH]c3c1)C2=O (centres undefined) | nt | 6 | -5 | nt | nt | -2 | nt | nt | nt
N#Cc1ccsc1NC(=O)CCN1C(=O)C2CCCCC2C1=O (centres undefined) | nt | -2 | 23 | nt | nt | 9 | nt | nt | nt
NS(=O)(=O)c1ccc(Nc2ncccc2[N+](=O)[O-])cc1 | -41 | -11 | 5 | 0.0*[inhibitor] | 1.0*[inhibitor] | -3 | 95 | -1 | 104
Cc1nn(CC(=O)N2CCCC2)c(=O)c2cc3cc(F)ccc3n12 | 1 | -1 | 4 | 100 | 100 | -16 | nt | nt | nt
COc1ccc(/C=C(\NC(=O)c2ccc(C)cc2)C(=O)N2CCCCC2)cc1 | 1 | 0 | -1 | 101 | 105 | 9 | nt | nt | nt
C#CCOCCOCCOCCNc1nc(N2CCN(C(=O)[C@H](CCCN=C(N)N)n3cc(C(N)[C@H](C)CC)nn3)CC2)nc(N2CCN(C(=O)[C@H](CC(N)=O)n3cc(C(N)[C@@H](C)CC)nn3)CC2)n1 (some centres undefined) | nt | 18 | 31 | nt | nt | 0 | nt | nt | nt
